# Assay results from paper PMC5325675 (Molecular cell, 2017).
# Substitutions are numbered along the chain they refer to.
# Legend:
# PTP1B (residues 1-301) = target: T1, PTP1B (residues 1-301) (Homo sapiens, UniProt P18031); assay: Fluorescence affinity measurement of inhibitor binding to PTP1B; settings: binding to PTP1B (wt, 1-301); Table S1
# T1 sequence (P18031 1-301): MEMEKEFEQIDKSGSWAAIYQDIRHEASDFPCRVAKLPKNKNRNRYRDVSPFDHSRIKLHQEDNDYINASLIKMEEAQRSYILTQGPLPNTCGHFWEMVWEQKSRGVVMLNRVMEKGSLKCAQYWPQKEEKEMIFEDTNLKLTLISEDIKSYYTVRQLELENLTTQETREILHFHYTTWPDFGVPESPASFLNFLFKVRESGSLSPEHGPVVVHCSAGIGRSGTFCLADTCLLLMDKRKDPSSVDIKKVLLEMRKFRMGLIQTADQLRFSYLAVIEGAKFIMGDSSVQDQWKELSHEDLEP
# PTP1BΔ7 (residues 1-284) = target: T2, PTP1BΔ7 (residues 1-284) (Homo sapiens, UniProt P18031); assay: Fluorescence affinity measurement, PTP1BΔ7; settings: binding to PTP1BΔ7
# T2 sequence (P18031 1-284): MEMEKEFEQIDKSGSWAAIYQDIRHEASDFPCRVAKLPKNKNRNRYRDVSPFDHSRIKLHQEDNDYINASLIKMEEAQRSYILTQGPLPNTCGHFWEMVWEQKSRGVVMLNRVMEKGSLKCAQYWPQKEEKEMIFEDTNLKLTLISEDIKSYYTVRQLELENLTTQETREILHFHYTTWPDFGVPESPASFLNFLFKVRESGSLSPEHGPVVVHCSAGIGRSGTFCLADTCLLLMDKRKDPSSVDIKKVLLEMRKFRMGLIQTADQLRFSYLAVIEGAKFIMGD
# Summary of the method: (§1)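 Human PTP1B catalytic domain (residues 1-301; Δ7 is 1-284) was expressed in E. coli BL21(DE3) RIL and the His-tag removed with TEV. Protein at 2.5 µM in 50 mM HEPES pH 7.5, 150 mM NaCl, 0.5 mM TCEP was titrated with test compound (0-140 µM), with a DMSO-only control. Fluorescence was read at excitation 280 nm, emission 300-550 nm. KD came from a quadratic single-site fit; triplicate.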
# PTP1BYAYA (Y152AY153A) = target: T3, PTP1BYAYA (Y152AY153A) (Homo sapiens, UniProt P18031, Y152A/Y153A); assay: Fluorescence affinity measurement, PTP1BYAYA; settings: binding to PTP1BYAYA
# T3 sequence (P18031 1-301 Y152A/Y153A): T1 sequence (P18031 1-301) with Y152A, Y153A
# Summary of the method: as §1
# PTP1BN193A [1] = target: T4, PTP1BN193A (Homo sapiens, UniProt P18031, N193A); assay: Fluorescence affinity measurement, PTP1BN193A; settings: binding to PTP1BN193A
# T4 sequence (P18031 1-301 N193A): T1 sequence (P18031 1-301) with N193A
# Summary of the method: as §1
# PTP1BT178A = target: T5, PTP1BT178A (Homo sapiens, UniProt P18031, T178A); assay: Fluorescence affinity measurement, PTP1BT178A; settings: binding to PTP1BT178A
# T5 sequence (P18031 1-301 T178A): T1 sequence (P18031 1-301) with T178A
# Summary of the method: as §1
# PTP1BP185G = target: T6, PTP1BP185G (Homo sapiens, UniProt P18031, P185G); assay: Fluorescence affinity measurement, PTP1BP185G; settings: binding to PTP1BP185G (catalytically dead variant)
# T6 sequence (P18031 1-301 P185G): T1 sequence (P18031 1-301) with P185G
# Summary of the method: as §1
# PTP1BL192A = target: T7, PTP1BL192A (Homo sapiens, UniProt P18031, L192A); assay: Fluorescence affinity measurement, PTP1BL192A; settings: binding to PTP1BL192A
# T7 sequence (P18031 1-301 L192A): T1 sequence (P18031 1-301) with L192A
# Summary of the method: as §1
# PTP1BN193A [2] = target: T4, PTP1BN193A; assay: pNPP activity assay with TCS401; type: biochemical
# Summary of the method: (§2)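 Freshly prepared enzyme (0.15 µM) in 50 mM HEPES pH 7.5, 150 mM NaCl, 0.5 mM TCEP was run with pNPP (0-6000 µM), with or without test compound at 100 or 300 µM (0.4 or 1.2% DMSO). Reactions ran 30 min at 30°C, were stopped with 0.5 M NaOH and read at 405 nm, minus no-enzyme blanks. Km came from Michaelis-Menten fits and Ki from Km,obs = Km(1+[I]/Ki). Duplicates, repeated 3-6 times.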
# PTP1BYAYA = target: T8, PTP1BYAYA (Homo sapiens, UniProt P18031, Y152A/Y153A); assay: pNPP activity assay with TCS401; type: biochemical
# T8 sequence (P18031 1-301 Y152A/Y153A): T1 sequence (P18031 1-301) with Y152A, Y153A
# Summary of the method: as §2
# PTP1BΔ7 = target: T9, PTP1BΔ7 (Homo sapiens, UniProt P18031); assay: pNPP activity assay with TCS401; type: biochemical
# T9 sequence (P18031 1-284): T2 sequence (P18031 1-284)
# Summary of the method: as §2
structure (smiles),measurement,setting,value
O=C(O)C(=O)Nc1sc2c(c1C(=O)O)CCNC2 [TCS401],Kd,PTP1B (residues 1-301),~26 µM
same,Kd,PTP1BΔ7 (residues 1-284),33 ± 6 µM
same,Kd,PTP1BYAYA (Y152AY153A),26 ± 3 µM
same,Kd,PTP1BN193A [1],37 ± 4 µM
same,Kd,PTP1BT178A,45 ± 3.5 µM
same,Kd,PTP1BP185G,20 ± 0.6 µM
same,Kd,PTP1BL192A,39 ± 6 µM
same,Ki (competition between substrate and TCS401) compared with PTP1B,PTP1BN193A [2],higher Ki values
same,Ki (competition between substrate and TCS401) compared with PTP1B,PTP1BYAYA,higher Ki values
same,Ki (competition between substrate and TCS401) compared with PTP1B,PTP1BΔ7,higher Ki values
